Lmaj promast: reduces viability of Leishmania major promastigotes | actives 9% (n = 200,000) | AID 1063 | inhibition, % at 10 µM | resazurin fluorescence viability; in the data active = inhibition above about 50%;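 note: promastigotes grown with compound for 44 hours at 28 °C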
MT stabilizer: microtubule stabilization, imaging screen; HeLa tubulin immunostaining HCS, 24 h; share of cells brighter than vehicle mean+2SD; % tubulin-high responders, % at 10 µM; actives 0.83% (n = 200,000); AID 2205;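 active = plate Z-score above 3 for both tubulin-high and condensed-nucleus cell shares, with cell loss under 80%, at 10 µM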;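 note: anti alpha tubulin signal scored within the nucleus-defined area of each cell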
bCat nuc transl: beta-catenin nuclear translocation modulation. actives 0.3% (n = 190,000). AID 1665. nuclear translocation activity, % at 5 µM. HeLa beta-catenin nuclear translocation, immunofluorescence imaging;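 active = nuclear translocation activity above 50% at 5 µM, with a well cell count of 50 or more; inconclusive = wells under 50 cells across six images, flagged as toxic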;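 note: per-cell ratio of nuclear to cytoplasmic median beta-catenin stain intensity; plate controls were DMSO negative control for no effect and GSK-3 inhibitor IX positive control for full effect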
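Signal – beta-catenin immunofluorescence imaging with DAPI · Test system – human HeLa cell line · Dosing – 5 µM primary single dose, 0.1% DMSO, 0.02–20 µM confirmation series · Measure – % activation, nuclear-to-cytoplasmic median beta-catenin signal ratio per cell · Incubation – 24 h compound exposure at 37°C, 5% CO2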
HSV replic up: HSV replication enhancement | actives 0.005% (n = 220,000) | maximum fold increase | AID 1956 | HSV replication augmentation in cells, fold increase; in the data active = maximum fold increase above about 1.5; inconclusive = no clear call, values can overlap the other calls; tested in PC3 cells
Dynein cargo inh: dynein cargo transport inhibition | 3617.4 mouse cells, GR-EGFP nuclear translocation imaging; test concentration mostly 20 µM; stimulated with dexamethasone, 1 µM; active compounds read low | actives 0.47% (n = 220,000) | z-score, hits read low;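 active = plate z-score of nuclear minus cytoplasmic receptor signal below a set negative limit, without overly bright fluorescence or cell loss, cut at about -3.5 in these data, passing the limit was not always enough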;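 note: z-score of nuclear minus cytoplasmic ring GR-EGFP intensity difference per well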
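Buffer or medium: tetracycline-free induction medium containing charcoal-stripped FBS / Reagent: dexamethasone agonist, 1.0 µM final, for 30 min / Technique: automated 10x imaging of fixed Hoechst-stained cells / Times: induction 48 h, compound 1 h, agonist 30 min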
* marks the source's active call; other numbers are inactive results; i = inactive; u = inconclusive; x = no result given. A selection: hits, their analogues and other compounds. The true share with any hit is near 8.9%.

SMILES	Lmaj promast	MT stabilizer	bCat nuc transl	HSV replic up	Dynein cargo inh
C/C(=N/NC(=O)c1ccccn1)c1c[nH]c2ccccc12	x	x	0	i	0.57
COC(=O)c1cc2occc2n1Cc1ccc(Cl)cc1	56*	1	x	i	1.9
COc1ccc(C(=O)C(C)Oc2cccc(NC(=O)c3cccc([N+](=O)[O-])c3)c2)cc1 (centres undefined)	24	3	-5	i	0.51
CCOC(=O)c1c(NC(=O)CCN2CCOCC2)sc2c1CC(C)(C)OC2	-5	2	-1	i	-1.8
C=CCNCCCOc1ccc(Cl)cc1Br	78*	4	0	i	0.44
CCCCN(C)CC(O)Cn1cc(/C=C/C(=O)c2cccs2)c2ccccc21 (centres undefined)	69*	3	-1	i	0.024
N#Cc1ccccc1NC(=O)C1SC(=Nc2ccccc2)C(C(=O)Nc2ccc(Cl)cc2)=C1N (centres undefined)	2	4	-2	i	0.64
Cc1ccc(C(=O)Nc2cccc(C(=O)NCc3ccccc3)c2)o1	92*	4	-1	i	-0.61
Cc1cc(C)cc(C(=O)N2CC(C)SC2=Nc2cccc(S(=O)(=O)N(C)C)c2)c1 (centres undefined)	98*	3	2	i	0.24
Oc1cccc2ccc(Nc3ccccn3)nc12	100*	27	x	i	2.4
CC1(C)CC(=O)C2=C(C1)N(Cc1ccccc1)C(=O)C2(O)C(F)(F)F (centres undefined)	66*	3	-1	i	0.1
CCc1ccc(-c2cc(C(=O)N/N=C/c3ccco3)[nH]n2)cc1	12	1	-1	i	-0.31
Cc1ccc(-c2nnc(SCC(=O)O)n2N)cc1	-8	5	-7	i	1.2
COc1ccc(/C=N/NC(=O)c2nn(-c3ccc(Cl)cc3)c(=O)c3c(N)scc23)cc1	69*	2	-2	i	-0.48
Cn1c(Cn2nnc3ccccc32)nnc1SCC(=O)N1c2ccccc2CCc2ccccc21	7	6	-5	i	3.1
Cc1cc(Cl)cc(Cl)c1OCCCCN(C)C	86*	5	5	i	0.066
COc1ccc2cc(CCNC(=O)c3cccs3)c(=O)[nH]c2c1	-5	3	-1	i	-0.51
c1ccc(-c2ccccc2OCCCN2CCCC2)cc1	48	1	1	i	0.45
COc1ccc2c(c1)C1=C(CC2)C(c2ccc(C)cc2)NC(=S)N1 (centres undefined)	34	2	-1	i	-0.71
Cc1nc([N+](=O)[O-])cn1C(C)C	x	x	0	i	-0.21
COc1ccc(Nc2nc(NCc3ccco3)nc(N/N=C/c3ccccc3)n2)cc1	5	2	-1	i	0.041
COc1ccc(S(=O)(=O)N(Cc2cccs2)C2CCCC2)cc1	14	1	x	i	-0.079
CCOc1ccc(OCC(=O)c2c(O)c3ccccc3oc2=O)cc1	-8	7	-3	i	-0.75
O=C(Nc1ccc(S(=O)(=O)Nc2nccs2)cc1)c1ccc(=O)[nH]c1	-6	2	0	i	-0.83
CC1=C(C(=O)OCCNC(=O)c2ccccc2O)C(c2ccccc2[N+](=O)[O-])C(C(=O)OCC2CCCO2)=C(C)N1 (centres undefined)	93*	3	-4	i	-0.69
SMILES	Lmaj promast	MT stabilizer	bCat nuc transl	HSV replic up	Dynein cargo inh
O=C(CNc1cccc([N+](=O)[O-])c1)N/N=C/c1ccc(F)cc1	-2	3	-3	i	-1.3
Cc1cc(C)cc(NC(=O)c2ccc([N+](=O)[O-])o2)c1	100*	3	4	i	-0.91
COc1ccc(CNCCC(c2ccc(F)cc2)c2ccc(OC)cc2)cc1 (centres undefined)	100*	3	-3	i	1.4
Cc1ccc(S(=O)(=O)N2CCC(O)(c3cccnc3)CC2)cc1	-8	2	x	i	0.54
O=C(Nc1c2ccccc2nc2ccccc12)C(Cl)(Cl)Cl	100*	1	x	i	-0.7
CCc1ccc(CCC(=O)Nc2ncc(Cc3ccccc3Cl)s2)o1	-5	12*	150*	i	0.21
CC(=O)c1cccc(NC(=O)CCCOc2ccc(C)cc2)c1	-1	3	-3	i	-0.27
O=C(/C=C/Nc1ccccc1Oc1ccccc1)c1ccco1	77*	2	2	i	-0.77
CNc1nc(Nc2ccc(Br)cc2)nc(N)c1[N+](=O)[O-]	50*	5	-5	i	-0.73
O=C(c1ccccc1Br)N1CCC(c2nc3ccccc3s2)CC1	3	2	-1	i	-0.37

High-throughput results as filed in PubChem BioAssay.
